Experiments:
[1] = AUC(0 to 5 hrs) in juvenile fasted Sprague-Dawley rat at 30 mg/kg, po administered as 125 mM aqueous Gly-Sar solution by HPLC-tandem mass spectrometry; type: ADME, organism-based; set-up: time < 5 hr, dose 30 mg/kg, route oral; conditions: plasma
In short: (§1)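 7-day-old Sprague-Dawley pups (9.7-18.9 g, both sexes), 15 per group. Given 30 mg/kg by oral gavage (10 ml/kg); breast-fed pups stayed with dams, fasted pups were removed 8 h before dosing. Blood taken by cardiac puncture under isoflurane at 0.25, 0.5, 1, 2 and 5 h, n=3 per time point (composite design). Dichlorvos-treated plasma assayed by LC-MS/MS; AUC0-5h by noncompartmental analysis.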

[2] = AUC(0 to 6 hrs) in adult fasted Sprague-Dawley rat at 30 mg/kg, po administered as solution in bovine milk by HPLC-tandem mass spectrometry; type: ADME, organism-based; set-up: time < 6 hr, dose 30 mg/kg, route oral; conditions: in vivo
In short: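 Adult male Sprague-Dawley rats (243-283 g), jugular-cannulated, fasted from 6 h before dosing through the 6-h study. Given 30 mg/kg orally (free base) at 10 ml/kg, n=3/group. Blood sampled at 0.25-6 h into K2EDTA with dichlorvos esterase inhibitor. Plasma assayed by LC-MS/MS (0.1-500 μg/l). Noncompartmental analysis: linear-trapezoid AUC; infinity extrapolation via log-linear terminal λz.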

[3] = AUC(0 to infinity) in adult fed Sprague-Dawley rat at 30 mg/kg, po administered as water solution by HPLC-tandem mass spectrometry; type: ADME, organism-based; set-up: time infinity, dose 30 mg/kg, route oral; conditions: plasma
In short: (§2)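 Sprague-Dawley males, 7-8 weeks, 243-283 g, jugular-cannulated, 3 days' recovery; fed (chow ad libitum). Single oral dose of 30 mg/kg (free base) at 10 ml/kg; 3 rats/group. Jugular blood taken at 0.25-24 h into K2EDTA with dichlorvos, kept on ice. Plasma analysed by validated LC-MS/MS (0.1-500 μg/l). Noncompartmental analysis; AUC by linear trapezoid, AUC0-∞ extrapolated using λz.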

[4] = Tmax in healthy human at 150 mg, po administered as single dose by HPLC-tandem mass spectrometry under fasting conditions; type: ADME, organism-based; conditions: in vivo
In short: (§3)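 Open-label crossover food-effect study in 18 healthy volunteers (9 male, 9 female, mean age 26). Each received a single 150 mg oral dose of the marketed formulation, once fasting from midnight and once after a high-fat, high-calorie breakfast, separated by a 7–10 day washout. Plasma and urine were collected over 0–72 h and assayed by HPLC-MS/MS for oseltamivir and carboxylate.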

[5] = Cmax in adult fasted Sprague-Dawley rat at 30 mg/kg, po administered as water solution by HPLC-tandem mass spectrometry; type: ADME, organism-based; set-up: dose 30 mg/kg, route oral; conditions: in vivo
In short: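 Adult cannulated Sprague-Dawley rats, fasted (from 6 h predose) or fed, dosed orally at 30 mg/kg (10 ml/kg), 3 per group. Serial jugular plasma with dichlorvos stabilisation, measured by LC-MS/MS. Cmax read graphically from the concentration-time profile.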

[6] = AUC(0 to 24 hrs) in adult fed Sprague-Dawley rat at 30 mg/kg, po administered as solution in bovine milk by HPLC-tandem mass spectrometry; type: ADME, organism-based; set-up: time < 24 hr, dose 30 mg/kg, route oral; conditions: in vivo; in short: as §2
[7] = Renal clearance in healthy human at 150 mg, po administered as single dose by HPLC-tandem mass spectrometry under fasting conditions; type: ADME, organism-based, Kidney; conditions: in vivo; in short: as §3
[8] = Tmax in adult fed Sprague-Dawley rat at 30 mg/kg, po administered as 125 mM aqueous Gly-Sar solution by HPLC-tandem mass spectrometry; type: ADME, organism-based; set-up: dose 30 mg/kg, route oral; conditions: in vivo
In short: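 Cannulated adult male Sprague-Dawley rats with chow ad libitum, 3 per vehicle, were given oral 30 mg/kg (10 ml/kg). Plasma analysis was by HPLC-MS/MS, with Tmax taken graphically from concentration-time profiles.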

[9] = AUC(0 to infinity) in adult fed Sprague-Dawley rat at 30 mg/kg, po administered as 125 mM aqueous Gly-Sar solution by HPLC-tandem mass spectrometry; type: ADME, organism-based; set-up: time infinity, dose 30 mg/kg, route oral; conditions: plasma; in short: as §2
[10] = Cmax in juvenile breast-fed Sprague-Dawley rat at 30 mg/kg, po administered as water solution by HPLC-tandem mass spectrometry; type: ADME, organism-based; set-up: dose 30 mg/kg, route oral; conditions: in vivo; in short: as §1
[11] = Drug uptake in CHOK1 cells incubated for 30s to 15 mins by HPLC coupled with radiodetection analysis; type: ADME, cell-based, Cricetulus griseus; conditions: chinese hamster, cho-k1, 0.25 h
In short: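 Accumulation of [14C]oseltamivir or its carboxylate in CHO-PEPT1 versus CHO-K1 cells. Conditions varied: KH buffer (with MES) or Hanks' balanced salt solution, pH 5 or 6 readjusted after substrate addition, 30 s to 15 min at 37°C. Uptake was quenched with ice-cold PBS-BSA, followed by Triton X-100 lysis, scintillation counting, and BCA protein normalization. HPLC-radiodetection checked ester stability.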

[12] = Drug uptake in CHOK1 cells at 100 uM after 10 mins by HPLC coupled with radiodetection analysis in presence of PEPT1 inhibitor Trp-Gly; type: ADME, cell-based, Cricetulus griseus; conditions: chinese hamster, cho-k1, 10 min
In short: (§4)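 CHO-K1 cells held in KH buffer at pH 6. Incubated 10 min with [14C]oseltamivir at 100 μM, either with 20 mM Trp-Gly, valacyclovir or cefadroxil, or at 4°C (on ice) against 37°C. Quenched with ice-cold PBS-0.2% BSA, washed, lysed in 1% Triton X-100 at 60°C. Lysate counted by scintillation and normalised to BCA protein. Three experiments, each point in triplicate.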

[13] = Drug uptake in CHOK1 cells at 100 uM at pH 4 to 8 after 10 mins by HPLC coupled with radiodetection analysis; type: ADME, cell-based, Cricetulus griseus; conditions: chinese hamster, cho-k1, pH 4, 10 min
In short: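 [14C]oseltamivir at 100 μM incubated with CHO-K1 cells for 10 min at 37°C in KH buffer over pH 4-8, with pH readjusted after compound addition. Washed cells were lysed in Triton X-100, radioactivity counted and normalised to protein. Three independent experiments, each run in triplicate.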

[14] = Drug uptake in CHOK1 cells expressing human PEPT1 at 100 uM after 10 mins by HPLC coupled with radiodetection analysis in presence of PEPT1 inhibitor cefadroxil; type: ADME, cell-based, Cricetulus griseus; conditions: chinese hamster, cho-k1, 10 min
In short: (§5)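 CHO-PEPT1 and parental CHO-K1 cells were washed in KH/MES buffer, then incubated 10 min at 37°C, pH 6, with 100 µM [14C]oseltamivir alone or with 20 mM of the inhibitor. The pH was readjusted after additions. Uptake was quenched with ice-cold PBS-BSA and cells were washed and lysed in 1% Triton X-100. Lysate radioactivity was normalized to BCA protein. Three experiments on separate days, triplicate wells.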

[15] = Drug uptake in CHOK1 cells at 100 uM after 10 mins by HPLC coupled with radiodetection analysis in presence of PEPT1 inhibitor valacyclovir; type: ADME, cell-based, Cricetulus griseus; conditions: chinese hamster, cho-k1, 10 min; in short: as §4
[16] = Drug uptake in CHOK1 cells at 100 uM at 4 degC after 10 mins by HPLC coupled with radiodetection analysis; type: ADME, cell-based, Cricetulus griseus; conditions: chinese hamster, cho-k1, 10 min; in short: as §4
[17] = Drug uptake in CHOK1 cells expressing human PEPT1 at 100 uM after 10 mins by HPLC coupled with radiodetection analysis in presence of PEPT1 inhibitor valacyclovir; type: ADME, cell-based, Cricetulus griseus; conditions: chinese hamster, cho-k1, 10 min; in short: as §5
[18] = Drug uptake in CHOK1 cells expressing human PEPT1 at 100 uM at 4 degC after 10 mins by HPLC coupled with radiodetection analysis; type: ADME, cell-based, Cricetulus griseus; conditions: chinese hamster, cho-k1, 10 min
In short: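 100 µM [14C]oseltamivir was incubated with CHO-PEPT1 and CHO-K1 cells for 10 min in KH/MES buffer pH 6, on ice (4°C) or on a 37°C block. Uptake was stopped with ice-cold PBS-BSA, cells were washed and lysed in Triton X-100, and radioactivity was counted per mg protein (BCA). Three independent experiments.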

| SMILES | AUC(0-t) at 5 h [1] [ng·h/mL] | AUC(0-t) at 6 h [2] [ng·h/mL] | AUC(0-inf) [3] [ng·h/mL] | Tmax [4] [h] | Cmax [5] [ng/mL] | AUC(0-t) at 24 h [6] [ng·h/mL] | CL renal [7] [mL/min] | Tmax [8] [h] | AUC(0-inf) [9] [ng·h/mL] | Cmax [10] [ng/mL] | Drug uptake [11] | Drug uptake [12] | Drug uptake [13] | Drug uptake [14] | Drug uptake [15] | Drug uptake [16] | Drug uptake [17] | Drug uptake [18] |
| --- | --- | --- | --- | --- | --- | --- | --- | --- | --- | --- | --- | --- | --- | --- | --- | --- | --- | --- |
| CCC(CC)O[C@@H]1C=C(C(=O)O)C[C@H](N)[C@H]1NC(C)=O [OSELTAMIVIR CARBOXYLATE] | 10900 | 5810 | 5290 | 4.37 | 2290 | 6330 | 223 | 1.42 | 4870 | 1500 | Active |  |  |  |  |  |  |  |
| CCOC(=O)C1=C[C@@H](OC(CC)CC)[C@H](NC(C)=O)[C@@H](N)C1 [OSELTAMIVIR] | 27100 | 3010 | 2510 | 0.806 | 1690 | 2800 | 340 | 0.66 | 2840 | 6140 | Active | Not Active | Active | Not Active | Not Active | Not Active | Not Active | Not Active |
